Values after ≈ are worked out from the molar mass of the structure shown. “Also recorded” adds a separate entry of the source.
Tests used:
[1] = tested on: capsaicin-induced flare; experiment: Block of topical capsaicin-induced flare in rats; format: in vivo, Sprague Dawley rats
[2] = Plasma pharmacokinetics after single oral dose; format: in vivo, healthy men; settings: for Tmax / half-life: male, human, plasma; for Tmax: Median tmax
In short: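 After a fast of at least 10 h, single oral tablets were given semirecumbent with 240 mL water (part 1: 1–225 mg; part 2: 10, 50 mg). Plasma was assayed by validated LC-MS/MS over 1–1000 ng/mL (LLOQ 1 ng/mL). Noncompartmental analysis used actual times. Cmax and tmax were taken by inspection, t1/2 = 0.693/λz, CL/F = dose/AUC∞, and Vz/F = D/(λz × AUC∞).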

[3] = Urinary excretion and renal clearance; format: in vivo, healthy men
In short: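 Samples were assayed by LC-MS/MS over 5–1000 ng/mL (LLOQ 5 ng/mL). Excreted amount = urine volume × concentration, % of dose = Ae/dose × 100, and renal clearance = Ae/AUC.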

[4] = tested on: naïve and UVB-sensitized skin; experiment: Sensory testing part 2 on naïve and UVB-sensitized skin; format: in vivo, healthy men
In short: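 In the part 2 crossover (oral 10 or 50 mg, or placebo), minimal erythema dose was first found with graded UVB on the lower back. Three times that dose was then given to the volar forearm. Warm detection, heat pain detection, heat pain tolerance, mechanical pain threshold and allodynia were tested on UVB-treated and naïve skin. Times were predose, 4, 8, 24, 72, 120 and 144 h, and follow-up, to a 52 °C maximum.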

[5] = tested on: capsaicin-induced flare; experiment: Capsaicin-induced flare area and intensity in humans; format: in vivo, healthy men
In short: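 Part 2 was a double-blind, 3-way crossover of single oral test compound (10 or 50 mg) or placebo tablets after an overnight fast. Capsaicin cream (0.075% w/w) stayed on the forearm for 30 min. Laser Doppler scans were taken before and after, at predose, 4 h and 144 h postdose. Flare area counted pixels with flux above the 95th percentile (mean + 2 SD) of baseline. Intensity was taken as relative flux.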

[6] = Oral body temperature and Emax model vs plasma concentration; format: in vivo, healthy men; settings: for Mean maximum body temperature: part 2
In short: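 Oral temperature was recorded as a safety measure in healthy men after single oral tablet doses (part 1: 1–225 mg; part 2: 10, 50 mg, placebo). The maximum value was summarised per dose. An Emax model with baseline effect E0, Emax and EC50 related body temperature to plasma concentration of the test compound.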

[7] = QTcF interval; format: in vivo, healthy men
[8] = molecular target: human TRPV1 receptors; settings: cited from earlier work
[9] = tested on: carrageenan-evoked thermal hyperalgesia; settings: cited from earlier work
[10] = part 1, vs plasma concentration

Structure (SMILES): CC(C)(O)c1ccccc1-c1ccc2[nH]c(/C=C/c3ccc(C(F)(F)F)cc3)nc2c1 [JNJ-39439335, trans-2-(2-{2-[2-(4-Trifluoromethyl-phenyl)-vinyl]-1H-benzimidazol-5-yl}-phenyl)-propan-2-ol]
- Capsaicin-induced flare ([1]; pretreatment 0.3–30 mg/kg, p.o.): blocked the capsaicin-induced flare in a dose-dependent fashion
- Estimated plasma exposure associated with ED50 ([1]; rat, data not shown): 0.0676 ± 0.0449 mg/L
- Flare response induced by 1000 μg topical capsaicin ([1]; rat, single oral dose of 10 mg/kg): completely blocked
- Dose proportionality of exposure (Cmax, AUC∞) ([2]; doses of 1 to 225 mg): less than dose-proportional increase in exposure
- Tmax ([2]; oral, 50 mg, part 2, 10 and 50 mg, tablet, fasted): ~3 h
- half-life ([2]; oral, Mean elimination half-life, part 1, doses of 1 to 225 mg): 29.9 to 85.9 h
- Tmax ([2]; oral, across the dose range administered (discussion)): 2 to 4.5 h
- Tmax ([2]; oral, part 1, doses of 1 to 225 mg, tablet, fasted): 2.02 to 4.44 h
- half-life ([2]; po, Terminal phase half-life, single oral doses): 30 to 86 h
- Renal clearance ([3]; in vivo): negligible
- Concentrations in urine ([3]; lower limit of quantification 5 ng/mL): below the quantification limit
- HPD threshold, HPT, and warm detection threshold ([4]; naïve and UVB-sensitized skin, 10 and 50 mg): dose-dependent increase
- Mechanical pain detection threshold ([4]; naïve skin or UVB-sensitized skin): no clear treatment or dose-related effects
- Plasma concentration at which most participants detected warmth before 52°C ([4]; warm detection threshold): < 200 ng/mL
- Plasma concentration giving maximum effect on flare area and flare intensity ([5]; 4-hour postdose): ≥ 90 ng/mL
- Plasma concentration giving maximum effect on flare area and flare intensity ([5]; 144-hour postdose): > 5 ng/mL
- Capsaicin-induced flare intensity and flare area ([5]; part 2, 10 and 50 mg, 4- and 144-hour postdose): dose-related reduction
- Capsaicin-induced flare area and flare intensity ([5]; part 2, 50-mg dose, 144 hours postdose): complete blocking; also recorded: completely blocked
- EC50 ([6]; Homo sapiens, po, read-out: EC50, body temperature Emax model): 0.0327 mg/L (≈ 0.0774 µM)
- Participants with body temperature ≥39°C ([6]; part 1, 120-mg, approximately 11-hour postdose): 1 participant
- E0, body temperature Emax model [6, 10]: 36.6 °C
- Emax, body temperature Emax model [6, 10]: 37.6 °C
- Mean maximum body temperature ([6]; 10 mg): 37.9 °C
- Mean maximum body temperature ([6]; 50 mg): 38.0 °C
- Participants with increase in QTcF of >30 milliseconds or QTcF >450 milliseconds ([7]; either part of the study): No participant
- Participants with QTcF interval shortening of >30 milliseconds vs baseline ([7]; part 1, 10 mg dose group): 2 n
- Participants with QTcF interval shortening of >30 milliseconds vs baseline ([7]; part 1, 15 mg dose group): 3 n
- Participants with QTcF interval shortening of >30 milliseconds vs baseline ([7]; part 1, 120 mg dose group): 2 n
- Participants with QTcF interval shortening of >30 milliseconds vs baseline ([7]; part 1, 225 mg dose group): 2 n
- Participants with QTcF interval shortening of >30 milliseconds vs baseline ([7]; part 1, all JNJ-39439335 doses): 9 participants
- Participants with QTcF interval shortening of >30 milliseconds vs baseline ([7]; part 2, 50 mg): 4 participants
- IC50 [8]: 4.7 nM
- Near maximally effective plasma concentration at the ED80 ([9]; rat carrageenan model of inflammatory pain): 0.009 mg/L
- Carrageenan-evoked thermal hyperalgesia ([9]; rat): significantly attenuated

— PMC5741288 (Pain Reports, 2016)
